This note sets out measurements from publication PMC8530978 (Bioorganic chemistry, 2021).

The subject of test [1] is NCI sixty human tumor cell line panel. Nature of the test: NCI sixty human tumor cell line panel, single dose 10 μM. It counts as cell-based. To be noted: for Mean % growth at 10 μM: mean growth percent over NCI 60 panel, single dose 10 μM; for activity at 10 µM: read-out: Mean % growth at 10 μM; for growth inhibition activity (in words): NCI 60 single dose 10 μM.
Test [2] has as its target T1, HDAC8 (Homo sapiens, UniProt Q9BY41).
T1 sequence (Q9BY41 1-377): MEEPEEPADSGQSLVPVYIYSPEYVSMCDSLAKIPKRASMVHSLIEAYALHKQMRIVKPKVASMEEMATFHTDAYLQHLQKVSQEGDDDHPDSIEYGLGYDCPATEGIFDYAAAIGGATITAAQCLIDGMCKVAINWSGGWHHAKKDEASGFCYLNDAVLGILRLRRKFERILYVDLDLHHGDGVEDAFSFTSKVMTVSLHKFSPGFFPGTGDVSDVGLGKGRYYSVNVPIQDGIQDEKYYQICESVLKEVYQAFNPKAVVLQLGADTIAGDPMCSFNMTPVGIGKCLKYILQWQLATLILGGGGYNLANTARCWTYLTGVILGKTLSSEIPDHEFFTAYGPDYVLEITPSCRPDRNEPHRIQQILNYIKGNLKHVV
Nature of the test: HDAC-Glo inhibitor testing with recombinant HDAC8. The test is classed as biochemical. Particulars: read-out: HDAC8 activity remaining.

Test [3] concerns HeLaM cells. The test can be described thus: Flow cytometry cell cycle analysis. It counts as cell-based. Particulars: 72 hr post treatment (DMSO 14%). The gist of the method:
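5 × 10^5 HeLaM cells plated, treated next day with test compound or DMSO for 24, 48 or 72 h. All cells (floating and attached) collected and fixed in 70% ethanol (final). […] 10 μg/ml, 30 min, 37 °C, then propidium iodide in PBS + 2% FBS. SubG1 gated; subG1 excluded before modeling live-cell cycle distribution.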
(In general: Flow cytometry measures light scatter and fluorescence of single cells or particles in a stream.)

Test [4] has as its system mitotic spindle of HeLaM cells. The test is classed as cell-based. To be noted: compound 10 μM + MG132 + ZM447439 (DMSO+MG132+ZM447439 3%).

Some results are limits rather than exact numbers.

“4-(3-(2-Hydroxyphenyl)-3-oxopropyl)phenyl)-N-(naphthalen-1-yl)acetamide [HPE-33]”: in test [1], the “Mean % growth at 10 μM” value was 91.98%. Turning to `O=C(Cc1ccc(/C=C/C(=O)c2ccccc2O)cc1)Nc1ccccc1` [HPE-32, (E)-2-(4-(3-(2-Hydroxyphenyl)-3-oxoprop-1-en-1-yl)phenyl)-N-phenylacetamide], the activity at 10 µM in test [1] (Homo sapiens) is 85.9%. Turning to `O=C(Cc1ccc(C(O)CC(=O)c2ccccc2O)cc1)Nc1ccccc1` (centres unmarked) [HPE-34, 2-(4-(1-Hydroxy-3-(2-hydroxyphenyl)-3-oxopropyl)phenyl)-N-phenylacetamide], the activity at 10 µM in test [1] (Homo sapiens) worked out at 89.6%. For `CN(C)c1ccc(NC(=O)Cc2ccc(/C=C/C(=O)c3ccccc3O)cc2)cc1` [HPE-35, (E)-N-(4-(Dimethylamino)phenyl)-2-(4-(3-(2-hydroxyphenyl)-3-oxoprop-1-en-1-yl)phenyl)acetamide], in test [1] (Homo sapiens), the activity at 10 µM came out at 85.9%.

For `O=C(Cc1ccc(/C=C/C(=O)c2ccccc2O)cc1)Nc1cccc2ccccc12` [HPE-36, (E)-2-(4-(3-(2-Hydroxyphenyl)-3-oxoprop-1-en-1-yl)phenyl)-N-(naphthalen-1-yl)acetamide], the activity at 10 µM in test [1] (Homo sapiens) came out at 96.2%.

Consider `O=C(Cc1ccc(/C=C/C(=O)c2ncc[nH]2)cc1)Nc1ccccc1` [IPE-1, (E)-2-(4-(3-(1H-Imidazol-2-yl)-3-oxoprop-1-en-1-yl)phenyl)-N-phenylacetamide], for which the activity at 10 µM in test [1] (Homo sapiens) was 45.3%. Further, the inhibition (as a rule, the percentage by which the read-out fell short of the control) at 10 µM in test [1] (Homo sapiens, read-out: growth inhibition at 10 μM) was over 50%.

Regarding `O=C(Cc1ccc(/C=C/C(=O)c2ncc[nH]2)cc1)NC1CCCCC1` [IPE-2, (E)-2-(4-(3-(1H-Imidazol-2-yl)-3-oxoprop-1-en-1-yl)phenyl)-N-cyclohexylacetamide], the activity at 10 µM in test [1] (Homo sapiens) was 70%. In addition, the “growth inhibition activity (in words)” value in test [1] is “almost completely inactive”.

For the molecule `COc1ccc(NC(=O)Cc2ccc(/C=C/C(=O)c3ncc[nH]3)cc2)cc1` [IPE-4, (E)-2-(4-(3-(1H-imidazol-2-yl)-3-oxoprop-1-en-1-yl)phenyl)-N-(4-methoxyphenyl)acetamide], the activity at 10 µM in test [1] (Homo sapiens) was 66.8%. The same measure, in the same setting: for `CN(C)c1ccc(NC(=O)Cc2ccc(/C=C/C(=O)c3ncc[nH]3)cc2)cc1` [IPE-5, (E)-2-(4-(3-(1H-imidazol-2-yl)-3-oxoprop-1-en-1-yl)phenyl)-N-(4-(dimethylamino)phenyl)acetamid] the value was 52.1%; for `O=C(Cc1ccc(/C=C/C(=O)c2ncc[nH]2)cc1)Nc1cccc2ccccc12` [IPE-6, (E)-2-(4-(3-(1H-imidazol-2-yl)-3-oxoprop-1-en-1-yl)phenyl)-N-(naphthalen-1-yl)acetamide], 76.3%.

On to `O=C(Cc1ccc(/C=C/C(=O)c2ncc[nH]2)cc1)Nc1ccc(S(F)(F)(F)(F)F)cc1` [IPE-10, (E)-2-(-4(3-(1H-imidazol-2-yl)-3-oxoprop-1-en-1-yl)phenyl)-N-(4-pentafluorosulfaneyl)acetamide], for which the “Mean % growth at 10 μM” value in test [1] was found to be 64.07%. `O=C(Cc1ccc(/C=C/C(=O)c2ncc[nH]2)cc1)Nc1ccc(C(F)(F)F)cc1` [IPE-11, (E)-2-(4-(3-(1H-Imidazole-2-yl)-3-oxoprop-1-en-1-yl)phenyl)-N-(4-(trifluoromethyl)phenyl)acetamide]: the activity at 10 µM in test [1] (Homo sapiens) was determined as 23.5%.

In the case of `O=C(Cc1ccc(/C=C/C(=O)c2ncc[nH]2)cc1)Nc1cc(F)c(F)c(F)c1` [IPE-12, (E)-2-(-4(3-(1H-imidazol-2-yl)-3-oxoprop-1-en-1-yl)phenyl)-N-(3,4,5-trifluorophenyl)acetamide], the activity at 10 µM in test [1] (Homo sapiens) was 51.1%. On to `O=C(Cc1ccc(/C=C/C(=O)c2ncc[nH]2)cc1)Nc1c(F)c(F)c(F)c(F)c1F` [IPE-13, (E)-2-(-4(3-(1H-imidazol-2-yl)-3-oxoprop-1-en-1-yl)phenyl)-N-(perfluorophenyl)acetamide], for which the activity at 10 µM in test [1] (Homo sapiens) was 91.8%.

`O=C(Cc1ccc(/C=C/C(=O)c2ncc[nH]2)cc1)Nc1cc(C(F)(F)F)cc(C(F)(F)F)c1` [IPE-14, (E)-2-(-4(3-(1H-imidazol-2-yl)-3-oxoprop-1-en-1-yl)phenyl)-N-(bis(3,5-trifluoromethyl)phenyl)acetamide]: the “Mean % growth at 10 μM” value in test [1] is listed as 77.21%.

With `Cn1ccnc1C(=O)/C=C/c1ccc(CC(=O)NC2CCCCC2)cc1` [IPE-15, (E)-N-Cyclohexyl-2-(4-(3-(1-methyl-1H-imidazol-2-yl)-3-oxoprop-1-en-1-yl)phenyl)acetamide], the activity at 10 µM in test [1] (Homo sapiens) is 57.7%. Still for that read-out and setting: to `Cn1ccnc1C(=O)/C=C/c1ccc(CC(=O)Nc2ccc(Cl)cc2)cc1` [IPE-17, (E)-N-(4-chlorophenyl)-2-(4-(3-(1-methyl-1H-imidazol-2-yl)-3-oxoprop-1-en-1-yl)phenyl)acetamide] belongs 19.3%; to `O=C(Cc1ccc(/C=C/C(=O)c2nccn2Cc2ccccc2)cc1)Nc1ccc(F)cc1` [IPE-20, (E)-2-(4-(3-(1-Benzyl-1H-imidazol-2-yl)-3-oxoprop-1-en-1-yl)phenyl)-N-(4-fluorophenyl)acetamide], 54.7%. Turning to `CCn1ccnc1C(=O)/C=C/c1ccc(CC(=O)Nc2ccc(F)cc2)cc1` [IPE-21, (E)-2-(4-(3-(1-Ethyl-1H-imidazol-2-yl)-3-oxoprop-1-en-1-yl)phenyl)-N-(4-fluorophenyl)acetamide], in test [1] (Homo sapiens), the activity at 10 µM worked out at 29.2%.

With `Cn1ccnc1C(=O)/C=C/c1ccc(CC(=O)Nc2ccc(C(F)(F)F)cc2)cc1` [IPE-23, (E)-2-(4-(3-(1-methyl-1H-imidazol-2-yl)-3-oxoprop-1-en-1-yl)phenyl)-N-(4-(trifluoromethyl)phenyl)acetamide], the activity at 10 µM in test [1] (Homo sapiens) is 13%. For `O=C(Cc1ccc(CCC(=O)c2ncc[nH]2)cc1)Nc1ccccc1` [IPE-28, 2-(4-(3-(1H-imidazol-2-yl)-3-oxopropyl)phenyl)-N-phenylacetamide], the activity at 10 µM in test [1] (Homo sapiens) was determined as 92.8%. The “growth inhibition activity (in words)” value in test [1] was “virtually inactive”. As for `Cn1ccnc1C(=O)C1CC1c1ccc(CC(=O)Nc2ccc(Br)cc2)cc1` (centres unmarked) [IPE-29, N-(4-bromophenyl)-2-(4-(2-(1-methyl-1H-imidazole-2-carbonyl)cyclopropyl)phenyl)acetamide], in test [1] (Homo sapiens), the activity at 10 µM worked out at 98.7%. In test [1], the “growth inhibition activity (in words)” value was “virtually inactive”. Also, the remaining activity (in general, the signal under treatment as a percentage of the control signal) at 100 µM in test [2] fell in the range of 20 to 60%.

`O=C(Cc1ccc(/C=C/C(=O)c2ncccn2)cc1)Nc1ccccc1` [PPE-31, (E)-2-(4-(3-Oxo-3-(pyrimidin-2-yl)prop-1-en-1-yl)phenyl)-N-phenylacetamide]: the activity at 10 µM in test [1] (Homo sapiens) came to 99.1%.

`O=C(Cc1ccc(/C=C/C(=O)c2nccs2)cc1)Nc1ccccc1` [TPE-30, (E)-2-(4-(3-Oxo-3-(thiazol-2-yl)prop-1-en-1-yl)phenyl)-N-phenylacetamide]: in test [1] (Homo sapiens), the activity at 10 µM came out at 84.3%. For the same molecule, the “growth inhibition activity (in words)” value in test [1] is “inactive”. Take `CN1CCc2c(c3ccccc3n2Cc2ccc(C(=O)NO)cc2)C1` [Tubastatin A, reference compound]: the subG1 population entry in test [3] is on record as “little effect on subG1”. Further, in test [4], the spindle collapse entry is recorded as “did not produce the same aberrant spindle”.
